Assay [1] relates to MCF7. Description: Antiproliferative activity against human MCF7 cells after 48 hrs by MTT assay. The conditions noted are these: MCF7, 48 h. It counts as functional, cell-based. The method, boiled down: (§1)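 Cells grown to log phase in RPMI 1640 with 10% FBS, diluted to 2 × 10⁴ cells/mL and seeded, then incubated 24 h at 37 °C, 5% CO₂ before treatment. Samples at pre-set concentrations were added in six wells, with colchicine and CA-4 as references. After 48 h, MTT in PBS was added for 4 h, followed by extraction solution (10% SDS).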
(In general: Tetrazolium assays rely on reduction of a dye to a coloured formazan, in cell work by metabolically active cells.)

Assay [2] relates to A549. As to the kind of experiment: Antiproliferative activity against human A549 cells after 48 hrs by MTT assay. It counts as functional, cell-based. The conditions noted are these: A549, 48 h. Put shortly: as §1
A short description of assay [3]: Inhibition of bovine tubulin polymerization after 20 mins by spectrophotometry. Details: species or system Bos taurus. The method, boiled down: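 Tubulin was purified from bovine brain. Varying compound concentrations were preincubated with 10 µM tubulin in glutamate buffer at 30 °C, then cooled to 0 °C. GTP was added and the mixtures were moved to 0 °C cuvettes. They were then warmed to 30 °C in a recording spectrophotometer, with assembly followed turbidimetrically.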

The test system of assay [4] is MCF7. Description: Cell cycle arrest in human MCF7 cells assessed as accumulation in G0/G1 phase at 5 ug/ml after 24 hrs by flow cytometry (reference value: 47.79%). It counts as functional. (In flow cytometry, cells or beads pass a laser one at a time.)
Assay [5] deals with MCF7. As to the kind of experiment: Cell cycle arrest in human MCF7 cells assessed as accumulation in S phase at 5 ug/ml after 24 hrs by flow cytometry (reference value: 8.06%). The class given is functional.
The subject of assay [6] is MCF7. As to the kind of experiment: Cell cycle arrest in human MCF7 cells assessed as accumulation in G2/M phase at 5 ug/ml after 24 hrs by flow cytometry (reference value: 12.99%). It counts as functional.

In brackets after ≈: the same amount, converted by molar mass.

Drawing on ChEMBL document CHEMBL2016516, “Design, synthesis and biological evaluation of novel chalcone derivatives as antitubulin agents” (Bioorg Med Chem, 2012), this text covers IC50 and Activity for 22 compounds.

What is called IC50 is the concentration at which inhibition is half-maximal. Turning to `Cc1ccc(C(=O)/C=C/c2cc(Br)cc(Br)c2Oc2c([N+](=O)[O-])cc(C(F)(F)F)cc2[N+](=O)[O-])cc1`, the IC50 in assay [1] stood at 1.44 µg/mL (≈ 2.29 µM); in assay [2], 10.1 µg/mL (≈ 16.1 µM); in assay [3], 5.68 µg/mL (≈ 9.01 µM).
On to `Cc1ccc(C(=O)/C=C/c2cc(Cl)cc(Cl)c2Oc2c([N+](=O)[O-])cc(C(F)(F)F)cc2[N+](=O)[O-])cc1`, for which the IC50 in assay [1] came out at 0.7 µg/mL (≈ 1.29 µM); in assay [2] it was 10 µg/mL (≈ 18.6 µM); in assay [3], 4.87 µg/mL (≈ 9 µM).
With `Cc1ccc(C(=O)/C=C/c2cc(Br)ccc2Oc2c([N+](=O)[O-])cc(C(F)(F)F)cc2[N+](=O)[O-])cc1`, the IC50 was 0.55 µg/mL (≈ 0.998 µM) in assay [1], 6.85 µg/mL (≈ 12.4 µM) in assay [2] and 6.41 µg/mL (≈ 11.6 µM) in assay [3].
With `Cc1ccc(C(=O)/C=C/c2cc(Cl)ccc2Oc2c([N+](=O)[O-])cc(C(F)(F)F)cc2[N+](=O)[O-])cc1`, the IC50 in assay [1] was 0.03 µg/mL (≈ 0.0592 µM); in assay [2], 0.95 µg/mL (≈ 1.87 µM); in assay [3], 1.42 µg/mL (≈ 2.8 µM). The Activity is reported as 2.36% in assay [4], 1.55% in assay [5] and 67.93% in assay [6].
`COc1ccc(C(=O)/C=C/c2cc(Br)cc(Br)c2Oc2c([N+](=O)[O-])cc(C(F)(F)F)cc2[N+](=O)[O-])cc1`: the values for the IC50 in assay [1], in assay [2] and in assay [3] were 3.53 µg/mL (≈ 5.46 µM), 13.2 µg/mL (≈ 20.4 µM) and 6.02 µg/mL (≈ 9.32 µM), respectively.
Consider `COc1ccc(C(=O)/C=C/c2cc(Cl)cc(Cl)c2Oc2c([N+](=O)[O-])cc(C(F)(F)F)cc2[N+](=O)[O-])cc1`, for which the IC50 came out at 2.69 µg/mL (≈ 4.83 µM) in assay [1], 12.5 µg/mL (≈ 22.5 µM) in assay [2] and 6.56 µg/mL (≈ 11.8 µM) in assay [3].
Take `COc1ccc(C(=O)/C=C/c2cc(Br)ccc2Oc2c([N+](=O)[O-])cc(C(F)(F)F)cc2[N+](=O)[O-])cc1`: the results for the IC50 in assay [1], in assay [2] and in assay [3] were 2.32 µg/mL (≈ 4.09 µM), 12.6 µg/mL (≈ 22.3 µM) and 4.08 µg/mL (≈ 7.19 µM), respectively.
For `COc1ccc(C(=O)/C=C/c2cc(Cl)ccc2Oc2c([N+](=O)[O-])cc(C(F)(F)F)cc2[N+](=O)[O-])cc1` the same measures were 1.83 µg/mL (≈ 3.5 µM), 11.5 µg/mL (≈ 22 µM) and 4.83 µg/mL (≈ 9.24 µM).
For `O=C(/C=C/c1cc(Br)cc(Br)c1Oc1c([N+](=O)[O-])cc(C(F)(F)F)cc1[N+](=O)[O-])c1ccc(F)cc1` the same measures were 8.06 µg/mL (≈ 12.7 µM), 120 µg/mL (≈ 190 µM) and 15.31 µg/mL (≈ 24.1 µM).
Consider `O=C(/C=C/c1cc(Cl)cc(Cl)c1Oc1c([N+](=O)[O-])cc(C(F)(F)F)cc1[N+](=O)[O-])c1ccc(F)cc1`, for which the results for the IC50 in assay [1], in assay [2] and in assay [3] were 5.02 µg/mL (≈ 9.21 µM), 29.3 µg/mL (≈ 53.8 µM) and 9.62 µg/mL (≈ 17.6 µM), respectively.
For `O=C(/C=C/c1cc(Br)ccc1Oc1c([N+](=O)[O-])cc(C(F)(F)F)cc1[N+](=O)[O-])c1ccc(F)cc1` the same measures were 6.01 µg/mL (≈ 10.8 µM), 26.3 µg/mL (≈ 47.4 µM) and 12.31 µg/mL (≈ 22.2 µM).
For `O=C(/C=C/c1cc(Cl)ccc1Oc1c([N+](=O)[O-])cc(C(F)(F)F)cc1[N+](=O)[O-])c1ccc(F)cc1` the same measures were 5.17 µg/mL (≈ 10.1 µM), 23.8 µg/mL (≈ 46.6 µM) and 11.66 µg/mL (≈ 22.8 µM).
For `O=C(/C=C/c1cc(Br)cc(Br)c1Oc1c([N+](=O)[O-])cc(C(F)(F)F)cc1[N+](=O)[O-])c1ccc(Cl)cc1`, the figures for the IC50 in assay [1], in assay [2] and in assay [3] were 6.76 µg/mL (≈ 10.4 µM), 19.4 µg/mL (≈ 29.9 µM) and 12.6 µg/mL (≈ 19.4 µM), respectively.
For `O=C(/C=C/c1cc(Cl)cc(Cl)c1Oc1c([N+](=O)[O-])cc(C(F)(F)F)cc1[N+](=O)[O-])c1ccc(Cl)cc1`, in that order: 4.54 µg/mL (≈ 8.08 µM), 17.2 µg/mL (≈ 30.7 µM) and 6.34 µg/mL (≈ 11.3 µM).
For `O=C(/C=C/c1cc(Br)ccc1Oc1c([N+](=O)[O-])cc(C(F)(F)F)cc1[N+](=O)[O-])c1ccc(Cl)cc1`, in that order: 4.74 µg/mL (≈ 8.29 µM), 16.5 µg/mL (≈ 28.9 µM) and 7.14 µg/mL (≈ 12.5 µM).
For `O=C(/C=C/c1cc(Cl)ccc1Oc1c([N+](=O)[O-])cc(C(F)(F)F)cc1[N+](=O)[O-])c1ccc(Cl)cc1` the same measures were 3.21 µg/mL (≈ 6.09 µM), 11.7 µg/mL (≈ 22.2 µM) and 4.68 µg/mL (≈ 8.88 µM).
`O=C(/C=C/c1cc(Br)cc(Br)c1Oc1c([N+](=O)[O-])cc(C(F)(F)F)cc1[N+](=O)[O-])c1ccc(Br)cc1`: the results for the IC50 in assay [1], in assay [2] and in assay [3] were 2.87 µg/mL (≈ 4.13 µM), 16.8 µg/mL (≈ 24.2 µM) and 10.01 µg/mL (≈ 14.4 µM), respectively.
Regarding `O=C(/C=C/c1cc(Cl)cc(Cl)c1Oc1c([N+](=O)[O-])cc(C(F)(F)F)cc1[N+](=O)[O-])c1ccc(Br)cc1`, the IC50 in assay [1] was determined as 2.6 µg/mL (≈ 4.29 µM); in assay [2], 14.5 µg/mL (≈ 23.9 µM); in assay [3], 9.46 µg/mL (≈ 15.6 µM).
As for `O=C(/C=C/c1cc(Br)ccc1Oc1c([N+](=O)[O-])cc(C(F)(F)F)cc1[N+](=O)[O-])c1ccc(Br)cc1`, the figures for the IC50 in assay [1], in assay [2] and in assay [3] were 2.17 µg/mL (≈ 3.52 µM), 13.7 µg/mL (≈ 22.3 µM) and 6.25 µg/mL (≈ 10.1 µM), respectively.
Turning to `O=C(/C=C/c1cc(Cl)ccc1Oc1c([N+](=O)[O-])cc(C(F)(F)F)cc1[N+](=O)[O-])c1ccc(Br)cc1`, the results for the IC50 in assay [1], in assay [2] and in assay [3] were 1.41 µg/mL (≈ 2.47 µM), 10.9 µg/mL (≈ 19 µM) and 4.62 µg/mL (≈ 8.08 µM), respectively.
`COc1cc2c(c(OC)c1OC)-c1ccc(OC)c(=O)cc1[C@@H](NC(C)=O)CC2` [COLCHICINE]: the IC50 came to 0.51 µg/mL (≈ 1.28 µM) in assay [1], 0.74 µg/mL (≈ 1.85 µM) in assay [2] and 1.7 µg/mL (≈ 4.26 µM) in assay [3]. Moreover, the results for the Activity in assay [4], in assay [5] and in assay [6] were 1.96%, 1.34% and 78.1%, respectively.
Take `COc1ccc(/C=C\c2cc(OC)c(OC)c(OC)c2)cc1O` [COMBRETASTATIN A4]: the IC50 in assay [1] turned out to be 0.43 µg/mL (≈ 1.36 µM); in assay [2], 0.53 µg/mL (≈ 1.68 µM); in assay [3], 0.81 µg/mL (≈ 2.56 µM).
